Measurements: ChEMBL document CHEMBL1649574, “Prevalence and characterization of heterogeneous vancomycin-intermediate Staphylococcus aureus isolates from 14 cities in China” (2009)
Converted amounts (≈) assume the structure as drawn.

Columns and labels:
Assay type in all cases: functional
Staphylococcus aureus [1] = assay: Antimicrobial activity against SCCmec type II vancomycin-intermediate Staphylococcus aureus isolate b2k4781 by agar dilution method
How it was run: (§1)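 Agar-dilution MICs were measured on a subset of 200 blood MRSA isolates from China. Agents: oxacillin, rifampin, gentamicin, levofloxacin, erythromycin, vancomycin, teicoplanin, tigecycline, ceftobiprole and linezolid. Phenotype came from the PAP-AUC ratio of each isolate to S. aureus Mu3 (VSSA <0.9; hVISA 0.9 to 1.3; VISA ≥1.3), read on BHI agar with 0 to 8.0 mg/liter vancomycin after 48 h at 35°C.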

Staphylococcus aureus [2] = assay: Antimicrobial activity against SCCmec type III vancomycin-intermediate Staphylococcus aureus isolate zj07028 by agar dilution method; how it was run: as §1
Staphylococcus aureus [3] = assay: Antimicrobial activity against SCCmec type III vancomycin-intermediate Staphylococcus aureus isolate b5k3578 by agar dilution method; how it was run: as §1
Staphylococcus aureus [4] = assay: Antimicrobial activity against SCCmec type II vancomycin-intermediate Staphylococcus aureus isolate 4sy32 by agar dilution method; how it was run: as §1
Staphylococcus aureus [5] = assay: Antimicrobial activity against SCCmec type III vancomycin-intermediate Staphylococcus aureus isolate b5k3529 by agar dilution method; how it was run: as §1
Staphylococcus aureus [6] = assay: Antimicrobial activity against SCCmec type III vancomycin-intermediate Staphylococcus aureus isolate b3k2345 by agar dilution method; how it was run: as §1
Staphylococcus aureus [7] = assay: Antimicrobial activity against SCCmec type III vancomycin-intermediate Staphylococcus aureus isolate 5zjsau3 by agar dilution method; how it was run: as §1
Staphylococcus aureus [8] = assay: Antimicrobial activity against SCCmec type II vancomycin-intermediate Staphylococcus aureus isolate sh06024 by agar dilution method; how it was run: as §1
Staphylococcus aureus [9] = assay: Antimicrobial activity against SCCmec type II vancomycin-intermediate Staphylococcus aureus isolate 4sy39 by agar dilution method; how it was run: as §1
Staphylococcus aureus [10] = assay: Antimicrobial activity against SCCmec type III vancomycin-intermediate Staphylococcus aureus isolate b3k5923 by agar dilution method; how it was run: as §1
Staphylococcus aureus [11] = assay: Antimicrobial activity against SCCmec type III vancomycin-intermediate Staphylococcus aureus isolate gz06051 by agar dilution method; how it was run: as §1
Staphylococcus aureus [12] = assay: Antimicrobial activity against SCCmec type III vancomycin-intermediate Staphylococcus aureus isolate b4k6307 by agar dilution method; how it was run: as §1
Staphylococcus aureus [13] = assay: Antimicrobial activity against SCCmec type II vancomycin-intermediate Staphylococcus aureus isolate 6zjsau7 by agar dilution method; how it was run: as §1
Staphylococcus aureus [14] = assay: Antimicrobial activity against SCCmec type III vancomycin-intermediate Staphylococcus aureus isolate gz06040 by agar dilution method; how it was run: as §1
Staphylococcus aureus [15] = assay: Antimicrobial activity against SCCmec type III vancomycin-intermediate Staphylococcus aureus isolate 13b16 by agar dilution method; how it was run: as §1
Staphylococcus aureus [16] = assay: Antimicrobial activity against SCCmec type III vancomycin-intermediate Staphylococcus aureus isolate bd4768 by agar dilution method; how it was run: as §1
Staphylococcus aureus [17] = assay: Antimicrobial activity against SCCmec type III vancomycin-intermediate Staphylococcus aureus isolate xa07029 by agar dilution method; how it was run: as §1
Staphylococcus aureus [18] = assay: Antimicrobial activity against SCCmec type III vancomycin-intermediate Staphylococcus aureus isolate sh07043 by agar dilution method; how it was run: as §1
Staphylococcus aureus [19] = assay: Antimicrobial activity against SCCmec type III vancomycin-intermediate Staphylococcus aureus isolate gs07022 by agar dilution method; how it was run: as §1
Staphylococcus aureus [20] = assay: Antimicrobial activity against SCCmec type III vancomycin-intermediate Staphylococcus aureus isolate b6k7974 by agar dilution method; how it was run: as §1
Staphylococcus aureus [21] = assay: Antimicrobial activity against SCCmec type II vancomycin-intermediate Staphylococcus aureus isolate 07b63 by agar dilution method; how it was run: as §1
Staphylococcus aureus [22] = assay: Antimicrobial activity against SCCmec type III vancomycin-intermediate Staphylococcus aureus isolate b2k3421 by agar dilution method; how it was run: as §1
Staphylococcus aureus [23] = assay: Antimicrobial activity against SCCmec type III vancomycin-intermediate Staphylococcus aureus isolate 15b52 by agar dilution method; how it was run: as §1
Staphylococcus aureus [24] = assay: Antimicrobial activity against SCCmec type IV vancomycin-intermediate Staphylococcus aureus isolate 06b41 by agar dilution method; how it was run: as §1
Staphylococcus aureus [25] = assay: Antimicrobial activity against SCCmec type III vancomycin-intermediate Staphylococcus aureus isolate 11b091 by agar dilution method; how it was run: as §1
Staphylococcus aureus [26] = assay: Antimicrobial activity against SCCmec type III vancomycin-intermediate Staphylococcus aureus isolate gz07030 by agar dilution method; how it was run: as §1
Staphylococcus aureus [27] = assay: Antimicrobial activity against SCCmec type III vancomycin-intermediate Staphylococcus aureus isolate b6k1642 by agar dilution method; how it was run: as §1

Compound	MIC (Staphylococcus aureus [1]) [µg/mL]	MIC (Staphylococcus aureus [2]) [µg/mL]	MIC (Staphylococcus aureus [3]) [µg/mL]	MIC (Staphylococcus aureus [4]) [µg/mL]	MIC (Staphylococcus aureus [5]) [µg/mL]	MIC (Staphylococcus aureus [6]) [µg/mL]	MIC (Staphylococcus aureus [7]) [µg/mL]	MIC (Staphylococcus aureus [8]) [µg/mL]	MIC (Staphylococcus aureus [9]) [µg/mL]	MIC (Staphylococcus aureus [10]) [µg/mL]	MIC (Staphylococcus aureus [11]) [µg/mL]	MIC (Staphylococcus aureus [12]) [µg/mL]	MIC (Staphylococcus aureus [13]) [µg/mL]	MIC (Staphylococcus aureus [14]) [µg/mL]	MIC (Staphylococcus aureus [15]) [µg/mL]	MIC (Staphylococcus aureus [16]) [µg/mL]	MIC (Staphylococcus aureus [17]) [µg/mL]	MIC (Staphylococcus aureus [18]) [µg/mL]	MIC (Staphylococcus aureus [19]) [µg/mL]	MIC (Staphylococcus aureus [20]) [µg/mL]	also measured
CC[C@H]1OC(=O)[C@H](C)[C@@H](O[C@H]2C[C@@](C)(OC)[C@@H](O)[C@H](C)O2)[C@H](C)[C@@H](O[C@@H]2O[C@H](C)C[C@H](N(C)C)[C@H]2O)[C@](C)(OC)C[C@@H](C)C(=O)[C@H](C)[C@@H](O)[C@]1(C)O [CLARITHROMYCIN]	64 (≈ 85.6 µM)	32 (≈ 42.8 µM)	32 (≈ 42.8 µM)	32 (≈ 42.8 µM)	64 (≈ 85.6 µM)	64 (≈ 85.6 µM)	32 (≈ 42.8 µM)	32 (≈ 42.8 µM)	32 (≈ 42.8 µM)	64 (≈ 85.6 µM)	64 (≈ 85.6 µM)	16 (≈ 21.4 µM)	> 64	32 (≈ 42.8 µM)	16 (≈ 21.4 µM)	64 (≈ 85.6 µM)	32 (≈ 42.8 µM)	> 64	64 (≈ 85.6 µM)	64 (≈ 85.6 µM)	MIC (Staphylococcus aureus [21]): 64 µg/mL (≈ 85.6 µM); MIC (Staphylococcus aureus [22]): 64 µg/mL (≈ 85.6 µM); MIC (Staphylococcus aureus [23]): 16 µg/mL (≈ 21.4 µM); MIC (Staphylococcus aureus [24]): 1 µg/mL (≈ 1.34 µM); MIC (Staphylococcus aureus [25]): > 64 µg/mL; MIC (Staphylococcus aureus [26]): 64 µg/mL (≈ 85.6 µM); MIC (Staphylococcus aureus [27]): 64 µg/mL (≈ 85.6 µM)
CC[C@H]1OC(=O)[C@H](C)[C@@H](O[C@H]2C[C@@](C)(OC)[C@@H](O)[C@H](C)O2)[C@H](C)[C@@H](O[C@@H]2O[C@H](C)C[C@H](N(C)C)[C@H]2O)[C@](C)(O)C[C@@H](C)C(=O)[C@H](C)[C@@H](O)[C@]1(C)O [ERYTHROMYCIN]	> 256	> 256	2 (≈ 2.73 µM)	1 (≈ 1.36 µM)	> 256	> 256	> 256	> 256	256 (≈ 349 µM)	> 256	0.25 (≈ 0.341 µM)	> 256	> 256	> 256	> 256	> 256	> 256	> 256	> 256	> 256	MIC (Staphylococcus aureus [21]): > 256 µg/mL; MIC (Staphylococcus aureus [22]): > 256 µg/mL; MIC (Staphylococcus aureus [23]): 256 µg/mL (≈ 349 µM); MIC (Staphylococcus aureus [24]): 128 µg/mL (≈ 174 µM); MIC (Staphylococcus aureus [25]): > 256 µg/mL; MIC (Staphylococcus aureus [26]): > 256 µg/mL; MIC (Staphylococcus aureus [27]): > 256 µg/mL
C[C@H]1COc2c(N3CCN(C)CC3)c(F)cc3c(=O)c(C(=O)O)cn1c23.C[C@H]1COc2c(N3CCN(C)CC3)c(F)cc3c(=O)c(C(=O)O)cn1c23.O [LEVOFLOXACIN]	32	8	16	8	16	16	16	8	16	32	64	4	32	64	32	32	8	32	32	64	MIC (Staphylococcus aureus [21]): 8 µg/mL; MIC (Staphylococcus aureus [22]): 16 µg/mL; MIC (Staphylococcus aureus [23]): 4 µg/mL; MIC (Staphylococcus aureus [24]): 0.25 µg/mL; MIC (Staphylococcus aureus [25]): 32 µg/mL; MIC (Staphylococcus aureus [26]): 64 µg/mL; MIC (Staphylococcus aureus [27]): 16 µg/mL
